The whole screen tested about 290,000 compounds, of which about 1,600 (0.55%) were called active. Only a selection was taken, and actives are over-represented in it overall. A number with no mark means an inactive call.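 How the source made its calls: active means inhibition above the mean of all tested compounds plus 3 SD, set per campaign (cut at about 35% in these data); inactive means the rest.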
The compounds below were run on Hepatitis C virus NS3 helicase (assay: HCV NS3 DNA unwinding blockers – biochemical, Cy5 molecular beacon fluorescence, primary screen (AID 1800;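 further: 0% = DMSO wells and 100% = thioflavine S control wells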)). Details: at 10.9 µM, active compounds read high.
Summary of the method: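 System: HCV NS3 helicase fragment; control set: DMSO and thioflavine S; technique: Cy5 fluorescence at 0 and 60 min, beacon hairpin quenching; reagent: beacon DNA duplex substrate plus ATP; replicates: singlicate; schedule: 1 h reaction at 25 °C, ATP-initiated; medium: MOPS buffer pH 6.5 with MgCl2, DTT, Tween20, BSA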

Compound | inhibition
COc1ccc(NC(=S)N2CCC(NC(=O)c3cccc(F)c3)CC2)cc1 | 5.28%
COC(=O)C1=C(C)N(c2ccc(Br)cc2)C(=O)/C1=C\c1ccco1 | 17.4%
COc1cc(CN2CCC(C(N)=O)CC2)ccc1OCc1ccccc1 | -5.96%
COc1cc(CNC2CCCC2)c(Br)cc1OCc1ccccc1 | -30.4%
O=C(NC(=S)Nc1ccccc1N1CCCCC1)c1ccc(F)cc1 | 1.82%
CCNC(=O)CC1C(=O)N(c2ccc(OC)cc2)C(=O)N1CCOC (centres undefined) | 1.88%
Cc1ccc(N=Cc2c(O)cc(C)oc2=O)c(C)c1 | -4.71%
Cc1ccc(S(=O)(=O)NCC(=O)N(CC(=O)NCC2CCCO2)c2cccc(F)c2)cc1 (centres undefined) | -2.87%
COC(=O)c1cc(S(=O)(=O)N2CCN(c3cc(C)ccc3C)CC2)c[nH]1 | -25.3%
Cc1ccc(Nc2nnc(SCC(=O)c3cc4ccccc4o3)s2)cc1C | 13.9%
COC(=O)COc1ccc2c(c1C)O/C(=C\c1ccco1)C2=O | 90.2% (active)
COc1cccc(NC(=O)CSc2nnc(Cc3ccc(OC)c(OC)c3)o2)c1 | -10.1%
C/C(=C\c1ccco1)C1Nc2cccc3cccc(c23)N1 | 15%
Oc1ccc(C2Nc3cccc4cccc(c34)N2)cc1 | 9.35%
Cc1ccc(-c2nn(-c3ccccc3)cc2/C=C2\SC(=S)N(CCCCCC(=O)O)C2=O)o1 | 45.9% (active)
Fc1ccc(-c2ccc(-c3nn4c(-c5ccco5)nnc4s3)o2)cc1 | 40.9% (active)
CSc1ccccc1OCc1cc(C(=O)N(C)CCc2c(C)n[nH]c2C)no1 | 11.5%
O=C1NN(c2ccccc2)C(=O)/C1=C/c1ccc(-c2cccc(C(=O)O)c2)o1 | 54.3% (active)
Cc1ccc(S(=O)(=O)NCCC(=O)Nc2cccc(S(N)(=O)=O)c2)cc1C | -12.2%
COc1cccc(CNC(=O)c2cccnc2Sc2ccc(Cl)cc2)c1 | -6.66%
O=C1c2ccccc2S(=O)(=O)N1Cc1c(F)cccc1Cl | 0.54%
Cc1cccc(N(C)C(=O)c2cc(S(=O)(=O)N3CCCCC3)c[nH]2)c1 | -16.4%
CC(=O)C1=C(O)C(=O)N(c2ccc(Br)cc2)C1c1ccc([N+](=O)[O-])cc1 (centres undefined) | 36% (active)
COC1=C/C(=C/c2c(N)n3nc(CC(=O)N4CCOCC4)sc3nc2=O)C=CC1=O | 13.6%

Compound | inhibition
CCN(CCCNC(=O)c1ccc2c(c1)NC(=O)CN2C)c1cccc(C)c1 | 2.74%
Cc1ccc(C)c(S(=O)(=O)N2CCCOC2CNC(=O)C(=O)NC2CCCCC2)c1 (centres undefined) | 8.68%
Cc1ccc(N2NC(=O)/C(=C/C=C/c3ccco3)C2=O)cc1C | 31.6%
C=CCOc1ccc(/C=C2/C(=O)ON=C2C)cc1OCC | 16.9%
Cc1cc(S(=O)(=O)N2CCOCC2)ccc1OCC(=O)N1CCOCC1 | -4.99%
O=C(CSC(=S)N1CCCCC1)c1c(F)cccc1F | 4.19%
COCCNC(=O)Nc1ccc2nc(-c3ccco3)c(-c3ccco3)nc2c1 | 42.2% (active)
CCOc1ccc(CN2CCN(Cc3c[nH]c4ccccc34)CC2)cc1 | -65.4%
O=[N+]([O-])c1cc(Cl)cc(/C=N/NC(=S)Nc2cc(S(=O)(=O)N3CCOCC3)ccc2Cl)c1O | 40.4% (active)
COCCNC(=O)C(c1ccc(C)cc1)N(C(=O)CCC(=O)Nc1ccccn1)c1cccc(C)c1 (centres undefined) | -11.8%
O=c1cc(O)c(-c2cccc(C(F)(F)F)c2)c(Cl)[nH]1 | 13.8%
O=C(NCc1ccccc1)C(=O)NCC1OCCN1S(=O)(=O)c1ccc(Br)cc1 (centres undefined) | -0.44%
COc1ccccc1-n1c(SCC(=O)O)nc2sc3c(c2c1=O)CCC3 | 5.31%
COc1ccc(C)cc1N(CC(=O)N1CCCC1)S(=O)(=O)c1ccccc1 | 21%
Nc1c(C(=O)c2cccs2)sc2nsc(SCCN3CCCCC3)c12 | -21.1%
Cc1cc(C(=O)N/N=C/c2ccccc2[N+](=O)[O-])c(C)o1 | 5.42%
CCOC(=O)c1c(-c2ccccc2)oc2ccc(OCC(N)=O)cc12 | -0.28%
Cc1ccc(OCC(=O)c2cc(C)n(Cc3ccco3)c2C)c([N+](=O)[O-])n1 | 41.5% (active)
COc1ccc(-c2ocnc2C(=O)Nc2ccc3c(c2)CCC3)cc1 | -14.4%
C#CCOc1ccc(/C=C2/C(=O)NN(c3ccccc3)C2=O)cc1OC | 27.8%
COc1cccc(C2Nc3cccc4cccc(c34)N2)c1 | -11.8%
COC(=O)c1c(C)[nH]c(C(=O)NCCc2ccc(S(N)(=O)=O)cc2)c1C | -6.64%
CC(C)c1ccc(Nc2nnc(SCC(=O)c3nnc(-c4ccccc4)o3)s2)cc1 | 42.3% (active)
COc1ccc(OCC(=O)Nc2nnc(-c3ccco3)s2)cc1 | 58.5% (active)

Compound | inhibition
CC(=O)O[C@H]1c2ccccc2-c2ccccc2[C@@H]1OC(C)=O | 13.1%
O=C(CCc1ccccc1F)N1CCN(c2ccccc2)CC1 | 8.51%
Cc1cccc(NC(=O)c2sc3nc(N4CCOCC4)c4c(c3c2N)CCCC4)c1 | 18.7%
O=C(CCCN1C(=O)/C(=C\c2ccco2)SC1=S)Nc1cccc2ccccc12 | 40.1% (active)
COc1ccc(/C=C(/NC(=O)c2ccccc2)C(=O)Nc2cccc(C(=O)O)c2)cc1 | 3.56%
Cc1cccc(NC(=O)NC(=S)NC(=O)c2ccccc2)c1 | 7.16%
COc1ccc(C(=O)CC(=O)C(=O)Nc2cc([N+](=O)[O-])ccc2OC)cc1 | 12.6%
CCc1nnc(NC(=O)/C=C/c2ccc(C)o2)s1 | 8.82%
COc1cc(C2C(C(=O)c3ccco3)=C(O)C(=O)N2c2cc(C)on2)ccc1OCc1ccccc1 (centres undefined) | 43.6% (active)
O=C(CN1CCN(CC(=O)Nc2ccc3c(c2)OCO3)CC1)Nc1ccc(F)cc1 | 2%
O=C(CSCc1ccccc1)Nc1ccccc1 | -0.15%
CC1CCCN(c2ccc(C(=O)NCCc3ccccc3)cn2)C1 (centres undefined) | -1.78%
COc1ccc(N(C(=O)c2snc(C(N)=O)c2N)C(C(=O)NC2CCCC2)c2ccc(C)o2)c(OC)c1 (centres undefined) | -6.52%
Cc1cccc(NC(=O)CCn2c(=O)oc3ccccc32)c1 | -6.84%
O=C(CN1C(=O)S/C(=C\c2ccccc2Cl)C1=O)NC1C=CS(=O)(=O)C1 (centres undefined) | -23.6%
Cc1cccc(OCC(=O)NCCCNC(=O)c2ccccn2)c1 | 4.84%
CC1Sc2ccc(S(=O)(=O)CCC(=O)NCc3ccccc3Cl)cc2NC1=O (centres undefined) | 8.3%
CN(CCc1ccccc1)c1ccc([N+](=O)[O-])cn1 | -0.4%
O=c1[nH]c(/C=C\c2cccc(C(F)(F)F)c2)nc(O)c1[N+](=O)[O-] | 47.4% (active)
COc1ccc(C(=O)N(C)CC(O)c2ccccc2)cc1OC1CCN(C(C)=O)CC1 (centres undefined) | 32.3%
CC(=O)N1c2ccc(S(=O)(=O)N3CCCC(C(=O)Nc4ccc(C)cc4C)C3)cc2CC1C (centres undefined) | -18.4%
Cc1cc([N+](=O)[O-])c(-c2ccc(/C=N/n3cnnc3)o2)cc1Cl | 12.9%
COC(=O)c1cc(S(=O)(=O)N2CCC(C(N)=O)CC2)oc1C | 4.32%
O=C(N/N=C/c1cc(Cl)cc([N+](=O)[O-])c1O)C(O)(c1ccccc1)c1ccccc1 | 24.1%

Compound | inhibition
Cc1nc2ccccc2c(=O)n1NC(=O)c1ccc(Cl)c([N+](=O)[O-])c1 | -12.7%
CCNC(=O)N1CCCC(C(=O)c2ccc(-c3ccccc3)cc2)C1 (centres undefined) | -0.46%
CCn1c(C)c(C)c2cc(C(=O)N3CCN(c4cccc(C)c4C)CC3)ccc21 | 2.52%
O=c1c(-c2cccc(Cl)c2)c[nH]n1-c1ccccc1 | 4.7%
Cc1cs/c(=N\N=C\c2ccc(O)cc2)n1Cc1ccco1 | 3.43%
COc1cc2ccccc2cc1C(=O)Nc1ccc(N2CCOCC2)cc1 | -2.47%
CC(=O)C1=C(O)C(=O)N(c2cccnc2)C1c1ccc([N+](=O)[O-])cc1 (centres undefined) | -3.05%
CCCn1cc(S(=O)(=O)c2ccc(C)cc2)c(=O)c2cc(OCC)ccc21 | -5.21%
Cc1ccc(C2Nc3cccc4cccc(c34)N2)cc1 | 38.8% (active)
COc1ccc(C2C3=C(CCCC3=O)N(CC(=O)O)C3=C2C(=O)CCC3)cc1 | 2.66%
O=S(=O)(Nc1ccc2nc(-c3ccco3)[nH]c2c1)c1ccccc1 | -5.98%
Cc1cc(C(=O)COC(=O)CNC(=O)c2ccc(F)cc2)c(C)n1Cc1ccco1 | 10%
Cc1ccc(C(CC(=O)O)Nc2nc(N3CCCCC3)nc(N3CCCCC3)n2)cc1 (centres undefined) | 46.7% (active)
Brc1ccccc1C1Nc2cccc3cccc(c23)N1 | 53.8% (active)
NC(=O)c1nsc(C(=O)N(CCCN2CCOCC2)C(C(=O)NC2CCCCC2)c2ccc(Cl)cc2)c1N (centres undefined) | 13.6%
COc1ccc(NC(=O)CSc2ccc(-c3ccco3)nn2)c(OC)c1 | 36.8% (active)
COCC(C)n1c(C)cc(C(=O)COc2ccc(C)nc2[N+](=O)[O-])c1C (centres undefined) | 2.44%
O=C(CCC(=O)n1ncc2ccccc21)NCc1ccccc1Cl | 12.6%
O=C(Nc1ccccc1)C1CCN(C(=O)c2ccc(Br)cc2)CC1 | -8.93%
CN(C)c1ccc(N/C=C/C(=O)C(F)(F)F)cc1 | 47.6% (active)
O=S(=O)(NCc1ccc(Cl)cc1Cl)c1cccs1 | 7.61%
c1ccc(-c2cc(-c3nnc4sc(-c5ccccn5)nn34)[nH]n2)cc1 | -7.42%

Reference: PubChem BioAssay AID1800 (The Scripps Research Institute Molecular Screening Center, 2009)
